IC50 data for one molecule are collected here from article PMC9933231 (ACS Omega, 2023).

A short description of data set [1]: Cytotoxicity assay. The data set is classed as cell-based. As to conditions: human, HaCaT keratinocytes. Summed up: (§1)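 Cells were kept in RPMI 1640 with 10% FBS, penicillin and streptomycin at 37 °C in humidified 5% CO2, and subcultured every 3–4 days. They were seeded at 1 × 10^4 cells/well and left 24 h. Medium was then replaced with test samples, with doxorubicin as reference, for 24 h at 37 °C. CellTiter-Blue was added for 2 h at 37 °C, and fluorescence was read at ex 560/em 590 nm.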

Data set [2] is described as follows: Cytotoxicity assay. The data set is classed as cell-based. The conditions noted are these: human, HepG2 cells. The essentials:
as §1

In brackets after ≈: the same amount, converted by molar mass.

By IC50 is commonly meant the midpoint of a concentration-inhibition curve. A high value points to a need for much substance. As for `COc1cccc2c1C(=O)c1c(O)c3c(c(O)c1C2=O)C[C@@](O)(C(=O)CO)C[C@@H]3O[C@H]1C[C@H](N)[C@H](O)[C@H](C)O1` [doxorubicin], the 50% inhibitory concentration (IC50) at 24 h in the data set “Cytotoxicity assay [1]” worked out at 19.8 ± 0.8 mg/L (≈ 36.4 µM); in “Cytotoxicity assay [2]” it was 11.4 ± 0.5 mg/L (≈ 21 µM).
